# Screens as filed in PubChem BioAssay.
# GPR7 antagonist: blocks human GPR7 receptor signaling. P48145. GPR7-expressing cells, fluorescence antagonist assay. inhibition, % at 4.4 µM. 1.1% of 290,000 active; in the data active = inhibition above about 16%, passing the limit was not always enough;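 also: cells stimulated with the agonist NPW; 0% = agonist with vehicle and 100% = vehicle without agonist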
# DAGLB inhibitor: diacylglycerol lipase beta (human) inhibition; HEK293T DAGLB membrane lysate, EnzChek fluorogenic substrate; inhibition, % at 5.17 µM; 0.059% of 340,000 active; in the data active = inhibition above about 34%;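 also: 0% = enzyme with vehicle and 100% = wells lacking enzyme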
# TAAR1 ag: human TAAR1 agonism; CHO RD-HGA16 TAAR1, Fluo-8 calcium fluorescence; vehicle wells 0%, saturating PEA agonist 100%; Q96RJ0; activation, % at 3 µM; 0.99% of 360,000 active;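 active = activation above the mean activation of all test compounds in the run plus 3 SD, cut at about 38% in these data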
# Target sequence (Q96RJ0 whole entry, looked up): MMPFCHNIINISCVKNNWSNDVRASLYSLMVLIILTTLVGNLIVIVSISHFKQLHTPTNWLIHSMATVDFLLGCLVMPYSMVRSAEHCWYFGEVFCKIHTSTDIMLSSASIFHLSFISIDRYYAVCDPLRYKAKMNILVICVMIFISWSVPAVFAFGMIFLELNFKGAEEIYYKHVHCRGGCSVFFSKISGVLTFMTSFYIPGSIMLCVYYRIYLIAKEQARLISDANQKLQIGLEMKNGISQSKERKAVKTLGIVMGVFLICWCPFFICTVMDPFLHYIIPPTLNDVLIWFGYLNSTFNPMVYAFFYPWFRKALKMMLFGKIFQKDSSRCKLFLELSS
#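 Assay system – CHO-derived RD-HGA16 cells with stable Gα16 and human TAAR1 · Compound dosing – one-point dosing at 3 µM (nominal) · Incubation – 17-24 h seeding, 75 min 37 °C dye, 30 min RT · Measured by – kinetic Fluo-8 calcium fluorescence · Control set – DMSO vehicle as 0%, PEA at EC100 as 100% · Repeats – single well for each compound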
# MPTP block: inhibitors of mitochondrial permeability transition pore | isolated mouse mitochondria, Ca2+ swelling absorbance, 30 min | 1.4% of 360,000 active | AID 602449 | inhibition, % at 10 µM;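 active = inhibition of 50% or more, scaled per plate between neutral and stimulator controls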;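 also: 0% = DMSO wells given calcium and 100% = 1 mM EGTA wells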
# TAAR1 antagonist: antagonists of human TAAR1 | CHO RD-HGA16 TAAR1, Fluo-8 calcium fluorescence, antagonist | inhibition, % at 3 µM | 1.5% of 360,000 active | AID 624466;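 active = inhibition above a per-plate cutoff, the mean inhibition of test compounds on that plate plus 3 SD, cut at about 49% in these data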;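 also: 0% = DMSO plus EC80 beta-PEA response and 100% = DMSO alone without agonist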
#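 Test system: hTAAR1-expressing CHO RD-HGA16 cells, Gα16-coupled; Probe or stimulus: EC80 β-phenethylamine stimulus; Compound dosing: single nominal final test compound concentration of 3 µM; Timing: 140 s kinetic read after compound, 140 s after agonist; Signal: Fluo-8 calcium-sensitive fluorescence; Measure: % inhibition of agonist calcium response; Controls: DMSO and EC80 PEA controls.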
# * marks the source's active call; other numbers are inactive results; . = no result shown. In the library only some 4% were active in any assay of this set; here they are far more common.
SMILES,GPR7 antagonist,DAGLB inhibitor,TAAR1 ag,MPTP block,TAAR1 antagonist
CCN(CC)S(=O)(=O)c1ccc(Nc2ccc(-c3ccc4c(c3)OCCO4)nn2)cc1,-6,-4,28,2,35
COc1ccc(C2C=CC(=O)CC2)c(OC)c1 (centres undefined),.,.,-1,1,-5
COc1ccc(C(C(O)C(=O)c2c[nH]c3ccccc23)N2CCN(c3ccc(OC)cc3)CC2)cc1 (centres undefined),1,0,38*,2,9
S=C1NC[C@H](Cc2ccccc2)N1CC1CCN(CCCC2CCCCC2)CC1,.,.,2,.,5
O=C1c2cc3c(cc2CCC1c1ccc2c(c1)OCO2)OCO3 (centres undefined),.,-9,-1,1,-13
CCOc1ccc(CCNC(=O)c2cc3c(C)nccc3[nH]c2=O)cc1OCC,-19,0,13,3,51*
COc1cccc(-c2ccc3c(c2)O[C@H](CN(C)C(=O)c2ccccc2F)[C@H](C)CN([C@H](C)CO)S3(=O)=O)c1,.,-5,33,-1,16
COc1ccc(-c2csc(NC(=O)C3=NN(c4ccccc4)C(=O)CC3)n2)cc1,23,-11,18,4,57*
COc1ccccc1-c1cc(C(=O)NC(C)C)no1,7,-5,15,0,10
O=C(COc1ncnc2cc([N+](=O)[O-])ccc12)NC(=O)NC1CCCCC1,1,4,41*,0,-2
CC(C)(C)OC(=O)NCCCCCNC(=O)c1nc[nH]c1C(=O)NCc1ccc(CNC(=O)OC(C)(C)C)cc1,.,0,23,3,81*
COCc1cccc(C2=CC(=O)C[C@H](c3ccc(F)cc3)C2)c1,.,-9,7,0,15
COc1ccc(NC(=O)COC(=O)CCCC2=NS(=O)(=O)c3ccccc3N2)cc1,-10,1,39*,-1,-16
O=C1[C@H](Cc2ccccc2)NCCCC[C@@H](c2ccc(Cl)cc2)N1Cc1ccccc1,.,9,39*,3,17
O=C(CC(=O)c1ccccc1)CC(O)(C=Cc1ccccc1)c1ccccc1 (centres undefined),.,-15,7,4,51*
O=C1C(=O)N(Cc2ccccc2)C(=O)N1CCN1C(=O)c2ccccc2C1=O,19*,0,4,0,-1
COc1ccc(C(=O)CC2(O)C(=O)N(CN3CCOCC3)c3ccc(Br)cc32)cc1 (centres undefined),.,.,4,.,-3
O=C(/C=C\c1cn(-c2ccccc2)nc1-c1ccccc1)Nc1nccs1,-5,0,2,7,51*
COC(=O)c1cc(NC(=O)c2cc(-c3ccc(OC)cc3)oc2C(F)(F)F)ccc1N1CCOCC1,3,-2,1,34,-4
CCOC(=O)/C(=C/C=C1\Sc2cc(OCC)c(OCC)cc2N1CC)C(C)=O,23,-126,158*,0,73*
COc1ccccc1NS(=O)(=O)c1c(C(=O)N2CCCC2)c(C)n(C)c1C,-1,5,0,-2,12
FC(F)(F)c1cccc(NC(=S)NCc2ccccn2)c1,20*,1,4,8,-4
CC1(C)C2CCC1(CS(=O)(=O)Nc1ccc(S(=O)(=O)N3CCCC3)cc1)C(=O)C2 (centres undefined),19*,-3,1,0,-13
N#Cc1ccc(NCC(=O)Nc2ccc(S(=O)(=O)N3CCCCC3)cc2)cc1,.,0,39*,3,21
Cc1ccc(C(=O)N2N=C(c3cccc(NS(C)(=O)=O)c3)CC2c2cccs2)cc1 (centres undefined),20,-2,11,0,51*
SMILES,GPR7 antagonist,DAGLB inhibitor,TAAR1 ag,MPTP block,TAAR1 antagonist
CC1ON=C(c2cccc3ccccc23)N(C)C1=O (centres undefined),.,.,1,-2,-21
O=C(CCc1ccccc1)NNC(=O)Nc1ccc(Br)cc1,3,-1,9,40,7
O=C(CNC(=O)C(c1ccccc1)c1ccccc1)N/N=C/c1cccnc1,20*,.,3,2,11
Cc1csc(NC(=O)CSc2nnc(-c3ccoc3C)o2)n1,3,0,3,0,-5
Cc1cc(NC(=O)C2(C)CCN2C(C)C)c2ccccc2n1 (centres undefined),.,.,1,1,-12
Cc1ccc2c(c1C)-c1c(ccc(C)c1C)C(=O)C2=O,.,10,2,-3,62*
COc1ccc2c(C#CCCO)c(-c3ccc(S(C)(=O)=O)cc3)sc2c1,.,-5,20,2,62*
COc1ccc([N+](=O)[O-])cc1NC(=O)CSCc1ccc(Br)cc1,0,-2,8,1,-13
CCN(CC)S(=O)(=O)c1ccc(N2CCOCC2)c(NC(=O)COc2ccc(OC)cc2)c1,.,-1,0,-1,1
O=C(O)CC/C(=C\c1cccc(NC(=O)c2ccccc2Cl)c1)c1nc2ccccc2s1,6,8,12,-1,50*
Cc1cc2nc3c(=O)[nH]c(=S)[nH]c3nc2cc1NC(=O)C(F)(F)F,-1,-38,11,-1,-4
CCCCN(CC)S(=O)(=O)c1ccc(C(=O)N(CCCN(C)C)c2nc3cc(C)cc(C)c3s2)cc1,23*,-3,19,-2,-1
C[C@@H]1ON(C)[C@H]2C[C@H]3c4cc(-c5ccccc5)ccc4CCN3C[C@@H]12,.,.,0,.,5
COc1cc(OC)c(C(=O)Nc2cc(S(=O)(=O)N3CCOCC3)ccc2N2CCOCC2)cc1OC,.,-3,1,0,-7
NS(=O)(=O)c1ccc(NC(=O)Nc2cccc(Cl)c2)cc1,-8,0,19,2,23
O=[N+]([O-])c1ccccc1CCc1ccccc1[N+](=O)[O-],.,-12,34,2,50*
O=S(=O)(c1ccccc1)N1CCC(O)(CSc2ccc(F)cc2)CC1,18*,0,6,5,13
O=S(=O)(Nc1ccccc1)c1ccc(Oc2ncc(C(F)(F)F)cc2Cl)cc1,-4,-7,37*,38,69*
O=C1NC[C@H](c2ccccc2)OC(=O)[C@H](Cc2ccc(F)cc2)C/C=C\C[C@H]1CC(=O)N(CCO)Cc1ccccc1,.,1,38*,0,82*
O=C(CCC(=O)Nc1ccccc1)NNC(=O)c1cccs1,-6,2,39*,-2,6
O=C(c1ccc(F)cc1)N1CCN2C(=O)c3ccccc3C12c1ccc(Cl)cc1 (centres undefined),16*,-2,9,-2,-6
Cc1cccc(C(=O)OCc2cc3ccccc3[nH]c2=O)c1,-3,-13,10,-1,27
CC(C)C[C@@H]1COc2cccc(NCCO)c2S(=O)(=O)N1,.,.,2,.,-11
O=C(Nc1ccc2c(c1)CCCN2C(=O)c1ccccc1)c1ccccc1,4,3,12,-1,58*
CN(Cc1ccc(Cl)c(Cl)c1)C(c1cc2ccccc2o1)c1nnnn1C(C)(C)C (centres undefined),.,.,1,4,-33
CC(C)CNc1ncnc2c1ncn2[C@H]1CN(Cc2cccc3ccccc23)C[C@@H](CO)O1,.,.,5,1,7
OC(c1ccccc1)C(NCc1ccccc1)c1ccccc1 (centres undefined),.,-3,3,0,-5
